Test results taken from ChEMBL document CHEMBL1123036, “Synthesis and antiallergic activities of 1,3-oxazolo[4,5-h]quinolines” (J Med Chem, 1985).

What was measured:
[1] = organism: Rattus norvegicus; assay: Ability to inhibit passive cutaneous anaphylaxis in rat, when compound was injected perorally; format: functional
Procedure, shortened: (§1)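 Rat passive cutaneous anaphylaxis: the read-out was inhibition of IgE-mediated cutaneous wheal formation after antigen challenge. Compounds were given by the route and dose stated on the line.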

[2] = organism: Rattus norvegicus; assay: In vitro ability to inhibit antigen-induced release of histamine (AIR) from rat peritoneal mast cells.; format: functional
Procedure, shortened: (§2)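 Rat peritoneal cells were collected by lavage and contained 5–10% mast cells. Histamine was measured by a radioenzymatic method instead of fluorometry, because some test agents fluoresce. Samples were incubated with [¹⁴C]methyl-S-adenosylmethionine and histamine-N-methyltransferase prepared from rat kidneys.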

[3] = tested on: Rattus norvegicus; assay: Ability to inhibit passive cutaneous anaphylaxis in rat, when compound was injected intraperitoneally; format: functional; settings: ip; procedure, shortened: as §1
[4] = tested on: Rattus norvegicus; assay: Percentage inhibition against passive cutaneous anaphylaxis after injecting 10 mg/kg intraperitoneally in rat; format: functional; settings: route intraperitoneal; for inhibition in vivo at 10 mg/kg: Rattus norvegicus, ip; procedure, shortened: as §1
[5] = organism: Rattus norvegicus; assay: (§3) In vitro ability to inhibit antigen-induced release of histamine (AIR) from rat peritoneal mast cells; format: functional
Procedure, shortened: (§4)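 Peritoneal cells collected from rats by lavage, containing 5–10% mast cells. Antigen-induced histamine release was quantified radioenzymatically rather than fluorometrically: samples were incubated with [¹⁴C]methyl-S-adenosylmethionine and histamine-N-methyltransferase prepared from rat kidneys.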

[6] = organism: Rattus norvegicus; assay: Percentage inhibition against passive cutaneous anaphylaxis in rat, when injected perorally; format: functional
Procedure, shortened: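 Rat passive cutaneous anaphylaxis, an IgE-mediated cutaneous wheal formation model; compounds given orally before antigen challenge; read-out is percent inhibition of wheal formation.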

[7] = tested on: Rattus norvegicus; assay: Percentage inhibition against passive cutaneous anaphylaxis after injecting 10 mg/kg perorally in rat; format: functional; settings: route oral; procedure, shortened: as §1
[8] = organism: Rattus norvegicus; assay: Ability to inhibit anaphylactically induced release of histamine (AIR) from rat peritoneal mast cells; format: functional, cell-based; procedure, shortened: as §4
[9] = tested on: Rattus norvegicus; assay: Percentage inhibition of 30 mg/kg compound against antigen-induced release of histamine (AIR) from rat mast cells; format: functional
[10] = organism: Rattus norvegicus; assay: In vitro ability to inhibit antigen-induced release of histamine (AIR) from rat peritoneal mast cells; the compound was tested at a concentration of 50 uM.; format: functional, cell-based
[11] = tested on: Rattus norvegicus; assay: Percentage inhibition against passive cutaneous anaphylaxis after injecting 125 mg/kg perorally in rat; format: functional; settings: route oral; procedure, shortened: as §1
[12] = organism: Rattus norvegicus; assay: Ability to inhibit passive cutaneous anaphylaxis in rat, when compound was injected perorally.; format: functional; procedure, shortened: as §1
[13] = tested on: Rattus norvegicus; assay: Percentage inhibition against passive cutaneous anaphylaxis in rat, when injected intraperitoneally; format: functional; procedure, shortened: as §1
[14] = organism: Rattus norvegicus; assay: as §3; format: functional, cell-based; procedure, shortened: as §4
[15] = tested on: Rattus norvegicus; assay: Percentage inhibition against passive cutaneous anaphylaxis after injecting 25 mg/kg perorally in rat; format: functional; settings: route oral; procedure, shortened: as §1
[16] = organism: Rattus norvegicus; assay: In vitro ability to inhibit antigen-induced release of histamine (AIR) from rat mast cells; format: functional, cell-based; procedure, shortened: as §2
[17] = tested on: Rattus norvegicus; assay: Ability to inhibit passive cutaneous anaphylaxis in rat, when compound was injected intraperitoneally.; format: functional; settings: ip; procedure, shortened: as §1
[18] = organism: Rattus norvegicus; assay: In vitro ability to inhibit antigen-induced release of histamine (AIR) from rat mast cells; histamine release was assayed by a radioenzymatic method; format: functional, cell-based; procedure, shortened: as §2
[19] = tested on: Rattus norvegicus; assay: Ability to inhibit passive cutaneous anaphylaxis in rat, when […] injected perorally; format: functional; settings: route oral; procedure, shortened: as §1

`CC(=O)n1c(=O)oc2c3ncccc3ccc21` was tested, and the ED50 [1] was 4 mg/kg, the Inhibition [2] was under 30% and the ED50 [3] was 10 mg/kg.

With `O=C(O)c1nc2cc(Cl)c3cccnc3c2o1` the inhibition in vivo at 10 mg/kg [4] was 47%.

`O=C(/C=C/c1ccccc1)n1c(=O)oc2c3ncccc3c(Cl)cc21` gave an Inhibition [5] of 18% and an Inhibition [6] of 0%.

In the case of `Clc1cc2ncoc2c2ncccc12`, the inhibition in vivo at 10 mg/kg [7] is reported as 28%.

`COc1ccccc1NC(=O)Oc1cccc2cccnc12` was tested, and the IC50 [8] was 2000 nM.

`COc1ccccc1C(=O)n1c(=O)oc2c3ncccc3c(Cl)cc21` gave an Inhibition [5] of 16% and an Inhibition [6] of 34%.

Compound `CCOC(=O)n1c(=O)oc2c3ncccc3c(Cl)cc21` has an Inhibition [6] of 43%.

`Clc1cc2nc(-c3ccccc3)oc2c2ncccc12` gave an inhibition in vivo at 30 mg/kg [9] of under 30% and an inhibition in vivo at 10 mg/kg [7] of 3%.

With `Oc1nc2cc(Cl)c3cccnc3c2o1` the % inhibition [10] was 18% and the inhibition in vivo at 125 mg/kg [11] was 14%.

`Cn1c(=O)oc2c3ncccc3c(Cl)cc21` was tested, and the inhibition in vivo at 125 mg/kg [11] was 51% and the ED50 [12] was 102 mg/kg.

With `Clc1cc2nc(C(Cl)(Cl)Cl)oc2c2ncccc12` the Inhibition [13] was 28% and the IC50 [14] was 30 nM.

For `CCOC(=O)c1nc2cc(Cl)c3cccnc3c2o1`, the inhibition in vivo at 10 mg/kg [4] was 59% and the IC50 [14] was 100 nM.

Work on `O=C([O-])c1nc2cc(Cl)c3cccnc3c2o1.[Na+]` yielded an Inhibition [4] of 51% and an IC50 [14] of 300 nM.

For `CC(=O)n1c(=O)oc2c3ncccc3c(Cl)cc21`, the Inhibition [6] was 15%.

With `Cc1nc2cc(Cl)c3cccnc3c2o1` the inhibition in vivo at 10 mg/kg [7] was 15% and the IC50 [14] was 33000 nM.

`Oc1nc2ccc3cccnc3c2o1` was tested, and the inhibition in vivo at 25 mg/kg [15] was 0%.

`CCOC(=O)Cc1nc2cc(Cl)c3cccnc3c2o1` gave an inhibition in vivo at 10 mg/kg [4] of 9%.

With `CN(C)C(=O)n1c(=O)oc2c3ncccc3c(Cl)cc21` the Inhibition [5] was 0%.

`O=C([O-])c1cc(=O)c2c(OCC(O)COc3cccc4oc(C(=O)[O-])cc(=O)c34)cccc2o1.[Na+].[Na+]` [CROMOLYN SODIUM] showed an IC50 [16] of 3000 nM and an ED50 [17] of 6 mg/kg.

`COC(=O)c1nc2cc(Cl)c3cccnc3c2o1` [QUAZOLAST] showed an IC50 [18] of 300 nM, an ED50 [19] of 0.5 mg/kg and an inhibition in vivo at 10 mg/kg [4] of 100%. For the same compound, the ED50 [17] was 0.1 mg/kg.
